This note sets out measurements from ChEMBL document CHEMBL1149102, “De novo design, synthesis, and pharmacology of alpha-melanocyte stimulating hormone analogues derived from somatostatin by a hybrid approach” (J Med Chem, 2004).

Assay [1] addresses T1, Melanocortin receptor 4 (Mus musculus, UniProt P56450). Nature of the assay: Effective concentration for maximum agonist response towards mouse melanocortin 4 receptor. The format is functional. An outline of the steps: (§1)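 Cells stably expressing wild-type mouse (MC3R: rat) melanocortin receptor, transfected with 4 μg CRE/β-galactosidase reporter; 5000–15 000 cells plated, incubated overnight. At 48 h post-transfection, stimulated 6 h in DMEM with 0.1 mg/mL BSA and 0.1 mM IBMX; forskolin 10^-4 M reference.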

For the next assay, the target named is Melanocortin receptor 5 (Mus musculus, UniProt P41149). Nature of the assay: Maximum agonist response for mouse melanocortin 5 receptor (MC5R). In kind it is functional. Summed up:
as §1

Assay [2] addresses Melanocyte-stimulating hormone receptor (Mus musculus, UniProt Q01727). Nature of the assay: Maximal agonist response of mouse melanocortin 1 receptor (MC1R). The format is functional. An outline of the steps: as §1
For a further assay, the target named is Melanocortin receptor 3 (Rattus norvegicus, UniProt P32244). The assay is described as follows: Maximal agonist response at rat melanocortin 3 receptor (MC3R). In kind it is functional. Summed up:
as §1

Assay [3] has as its system melanocyte-stimulating hormone receptor (Rana pipiens). Nature of the assay: Inhibition of 1 nM alpha melanocortin stimulating hormone from frog skin; No activity up to 10^-5 M.
Assay [4] has the same test system. Nature of the assay: Maximum agonist response for frog skin melanocortin 1 receptor (MC1R); No activity up to 10^-5M.
Assay [5] concerns the target T1, Melanocortin receptor 4. The assay is described as follows: Effective concentration for maximum agonist response towards mouse melanocortin 4 receptor (MC4R); No activity up to 10^-5 M. In kind it is functional. Summed up:
as §1

In assay [6] the test system is Melanocortin receptor 1 (Rana pipiens). The assay is described as follows: Inhibition of 1 nM alpha melanocortin stimulating hormone (MSH) from frog skin; antagonist.

Chain of Melanocortin receptor 3 (P32244 whole entry): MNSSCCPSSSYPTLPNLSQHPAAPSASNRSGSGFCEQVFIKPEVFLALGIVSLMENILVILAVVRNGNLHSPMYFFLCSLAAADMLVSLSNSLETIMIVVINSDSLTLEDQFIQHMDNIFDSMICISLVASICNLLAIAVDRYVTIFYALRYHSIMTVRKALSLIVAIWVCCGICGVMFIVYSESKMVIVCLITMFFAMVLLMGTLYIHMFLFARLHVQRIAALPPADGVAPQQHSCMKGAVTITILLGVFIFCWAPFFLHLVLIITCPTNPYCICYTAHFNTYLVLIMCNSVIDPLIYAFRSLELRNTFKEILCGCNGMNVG
Chain of Melanocyte-stimulating hormone receptor (Q01727 whole entry): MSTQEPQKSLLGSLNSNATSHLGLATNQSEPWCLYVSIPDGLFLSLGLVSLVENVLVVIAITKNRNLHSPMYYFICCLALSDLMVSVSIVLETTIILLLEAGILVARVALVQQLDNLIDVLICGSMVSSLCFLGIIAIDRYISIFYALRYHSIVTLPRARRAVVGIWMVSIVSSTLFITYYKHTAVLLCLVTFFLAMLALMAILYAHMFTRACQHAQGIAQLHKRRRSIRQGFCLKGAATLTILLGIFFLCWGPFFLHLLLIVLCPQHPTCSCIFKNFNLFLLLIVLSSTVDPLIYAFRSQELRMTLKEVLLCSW
Chain of Melanocortin receptor 5 (P41149 whole entry): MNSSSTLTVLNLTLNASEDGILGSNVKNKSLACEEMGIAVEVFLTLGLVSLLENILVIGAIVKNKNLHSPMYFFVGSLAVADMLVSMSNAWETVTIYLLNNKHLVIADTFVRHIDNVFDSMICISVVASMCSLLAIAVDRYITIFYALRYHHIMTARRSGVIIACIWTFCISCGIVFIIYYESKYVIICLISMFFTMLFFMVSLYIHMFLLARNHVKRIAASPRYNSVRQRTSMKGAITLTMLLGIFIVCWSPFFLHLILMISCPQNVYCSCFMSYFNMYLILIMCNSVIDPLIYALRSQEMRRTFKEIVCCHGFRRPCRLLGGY
T1 sequence (P56450 whole entry): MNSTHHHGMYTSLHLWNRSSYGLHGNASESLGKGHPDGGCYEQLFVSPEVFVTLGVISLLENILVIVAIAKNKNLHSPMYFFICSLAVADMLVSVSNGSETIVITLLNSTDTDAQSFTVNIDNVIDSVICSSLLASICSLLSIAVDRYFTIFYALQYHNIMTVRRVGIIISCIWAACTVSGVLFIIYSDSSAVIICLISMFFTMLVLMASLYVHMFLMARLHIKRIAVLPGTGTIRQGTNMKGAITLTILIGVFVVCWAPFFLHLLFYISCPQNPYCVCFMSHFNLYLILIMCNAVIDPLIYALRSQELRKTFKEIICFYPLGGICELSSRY

For the molecule `C[C@@H](O)[C@H](NC(=O)[C@@H]1CCSSC[C@H](NC(=O)[C@H](N)Cc2ccccc2)C(=O)N[C@@H](Cc2cnc[nH]2)C(=O)N[C@H](Cc2ccccc2)C(=O)N[C@@H](CCCNC(=N)N)C(=O)N[C@@H](Cc2c[nH]c3ccccc23)C(=O)N1)C(N)=O`, the EC50 stood at 51 nM on Melanocortin receptor 4 [1], 2.2 nM on Melanocortin receptor 5 and 5.1 nM in assay [2].
On to `C[C@@H](O)[C@H](NC(=O)[C@@H]1CCCCNC(=O)C[C@H](NC(=O)[C@H](N)Cc2ccccc2)C(=O)N[C@@H](Cc2cnc[nH]2)C(=O)N[C@H](Cc2ccccc2)C(=O)N[C@@H](CCCNC(=N)N)C(=O)N[C@@H](Cc2c[nH]c3ccccc23)C(=O)N1)C(N)=O`, for which the EC50 on Melanocortin receptor 4 [1] came out at 0.38 nM; on Melanocortin receptor 5, 0.074 nM; in assay [2] it was 0.047 nM.
For `C[C@@H](O)[C@H](NC(=O)[C@H]1CSSC[C@H](NC(=O)[C@H](N)Cc2ccccc2)C(=O)N[C@H](Cc2cnc[nH]2)C(=O)N[C@H](Cc2ccccc2)C(=O)N[C@@H](CCCNC(=N)N)C(=O)N[C@H](Cc2c[nH]c3ccccc23)C(=O)N1)C(N)=O`, the EC50 amounted to 0.2 nM at Melanocortin receptor 4 [1], 0.1 nM on Melanocortin receptor 5, 0.23 nM in assay [2] and 0.23 nM at Melanocortin receptor 3. Moreover, in assay [3], the IC50 result is on record as “Not Active”.
Turning to `C[C@H](O)[C@@H](NC(=O)[C@H]1CSSC[C@H](NC(=O)[C@H](N)Cc2ccccc2)C(=O)N[C@@H](Cc2cnc[nH]2)C(=O)N[C@@H](Cc2ccc(Cl)cc2)C(=O)N[C@@H](CCCNC(=N)N)C(=O)N[C@H](Cc2c[nH]c3ccccc23)C(=O)N1)C(N)=O`, the EC50 on Melanocortin receptor 4 [1] was found to be 0.67 nM; on Melanocortin receptor 5, 0.11 nM; in assay [2], 0.37 nM; on Melanocortin receptor 3, 7.3 nM.
Regarding `C[C@@H](O)[C@H](NC(=O)[C@H]1NC(=O)[C@H](Cc2c[nH]c3ccccc23)NC(=O)[C@H](CCCN=C(N)N)NC(=O)[C@@H](Cc2c[nH]c3ccccc23)NC(=O)[C@H](Cc2ccccc2)NC(=O)[C@@H](NC(=O)[C@H](N)Cc2ccccc2)CSSC1(C)C)C(N)=O`, the EC50 entry in assay [4] was “Not Active”.
On the same count and under the same terms, under `C[C@@H](O)[C@H](NC(=O)[C@@H]1NC(=O)[C@H](Cc2c[nH]c3ccccc23)NC(=O)[C@H](CCCN=C(N)N)NC(=O)[C@H](Cc2c[nH]c3ccccc23)NC(=O)[C@H](Cc2ccccc2)NC(=O)[C@@H](NC(=O)[C@H](N)Cc2ccccc2)CSSC1(C)C)C(N)=O` stands “Not Active”; under `C[C@@H](O)[C@H](NC(=O)[C@H]1NC(=O)[C@H](CO)NC(=O)[C@H](CCCN=C(N)N)NC(=O)[C@@H](Cc2c[nH]c3ccccc23)NC(=O)[C@H](Cc2ccc(O)cc2)NC(=O)[C@@H](NC(=O)[C@H](N)Cc2ccccc2)CSSC1(C)C)C(N)=O`, “Not Active”.
Still for that read-out and setting: the value for `C[C@@H](O)[C@H](NC(=O)[C@H]1NC(=O)[C@H](Cc2c[nH]c3ccccc23)NC(=O)[C@H](CCCN=C(N)N)NC(=O)[C@@H](Cc2c[nH]c3ccccc23)NC(=O)[C@H](Cc2ccc(O)cc2)NC(=O)[C@@H](NC(=O)[C@H](N)Cc2ccccc2)CSSC1(C)C)C(N)=O` was “Not Active”.
As for `C[C@@H](O)[C@H](NC(=O)[C@@H]1CSSC[C@H](NC(=O)[C@H](N)Cc2ccccc2)C(=O)N[C@@H](Cc2c[nH]cn2)C(=O)N[C@@H](Cc2ccc(F)cc2)C(=O)N[C@@H](CCCN=C(N)N)C(=O)N[C@H](Cc2c[nH]c3ccccc23)C(=O)N1)C(N)=O`, the IC50 result in assay [3] is on record as “Not Active”.
`C[C@@H](O)[C@H](NC(=O)[C@H]1CCSSC[C@H](NC(=O)[C@@H](N)Cc2ccccc2)C(=O)N[C@@H](Cc2cnc[nH]2)C(=O)N[C@H](Cc2ccccc2)C(=O)N[C@@H](CCCNC(=N)N)C(=O)N[C@H](Cc2c[nH]c3ccccc23)C(=O)N1)C(N)=O` displayed an EC50 at Melanocortin receptor 3 of 75 nM.
On to `C[C@@H](O)[C@H](NC(=O)[C@@H]1CSSC[C@H](NC(=O)[C@H](N)Cc2ccccc2)C(=O)N[C@@H](Cc2c[nH]cn2)C(=O)N[C@@H](Cc2cccc3ccccc23)C(=O)N[C@@H](CCCN=C(N)N)C(=O)N[C@H](Cc2c[nH]c3ccccc23)C(=O)N1)C(N)=O`, for which the IC50 entry in assay [3] was “Not Active”.
Regarding `C[C@@H](O)[C@H](NC(=O)[C@@H]1CSSC[C@H](NC(=O)[C@H](N)Cc2ccccc2)C(=O)N[C@@H](Cc2c[nH]cn2)C(=O)N[C@H](Cc2ccc(Cl)cc2)C(=O)N[C@@H](CCCN=C(N)N)C(=O)N[C@@H](Cc2c[nH]c3ccccc23)C(=O)N1)C(N)=O`, in assay [3], the IC50 entry is “Not Active”.
As for `C[C@@H](O)[C@H](NC(=O)[C@H]1NC(=O)[C@H](Cc2c[nH]c3ccccc23)NC(=O)[C@H](CCCNC(=N)N)NC(=O)[C@@H](Cc2ccccc2)NC(=O)[C@H](Cc2cnc[nH]2)NC(=O)[C@@H](NC(=O)[C@H](N)Cc2ccccc2)CSSC1(C)C)C(N)=O`, the EC50 at Melanocortin receptor 4 [1] is 20 nM; at Melanocortin receptor 5, 0.14 nM; in assay [2] it was 6.9 nM.
On Melanocortin receptor 3, `C[C@@H](O)[C@H](NC(=O)[C@H]1CCCCNC(=O)C[C@H](NC(=O)[C@@H](N)Cc2ccccc2)C(=O)N[C@@H](Cc2cnc[nH]2)C(=O)N[C@H](Cc2ccccc2)C(=O)N[C@@H](CCCNC(=N)N)C(=O)N[C@H](Cc2c[nH]c3ccccc23)C(=O)N1)C(N)=O` registered an EC50 of 0.23 nM.
As for `C[C@@H](O)[C@H](NC(=O)[C@H]1NC(=O)[C@H]([C@@H](C)O)NC(=O)[C@H](CCCN=C(N)N)NC(=O)[C@@H](Cc2ccccc2)NC(=O)[C@H](Cc2ccccc2)NC(=O)[C@@H](NC(=O)[C@H](N)Cc2ccccc2)CSSC1(C)C)C(N)=O`, the EC50 entry in assay [4] is given as “Not Active”. Further, the IC50 result in assay [3] is “Not Active”.
Consider `C[C@@H](O)[C@H](NC(=O)[C@@H]1CCCCNC(=O)C[C@H](NC(=O)[C@H](N)Cc2ccccc2)C(=O)N[C@@H](Cc2c[nH]cn2)C(=O)N[C@H](Cc2ccccc2)C(=O)N[C@@H](CCCN=C(N)N)C(=O)N[C@@H](Cc2c[nH]c3ccccc23)C(=O)N1)C(N)=O`, for which the IC50 result in assay [3] was “Not Active”.
Consider `C[C@@H](O)[C@H](NC(=O)[C@H]1NC(=O)[C@H]([C@@H](C)O)NC(=O)[C@H](CCCN=C(N)N)NC(=O)[C@@H](Cc2c[nH]c3ccccc23)NC(=O)[C@H](Cc2ccc(I)cc2)NC(=O)[C@@H](NC(=O)[C@H](N)Cc2ccccc2)CSSC1(C)C)C(N)=O`, for which, in assay [4], the EC50 result was “Not Active”.
As for `C[C@@H](O)[C@H](NC(=O)[C@@H]1CCSSC[C@H](NC(=O)[C@H](N)Cc2ccccc2)C(=O)N[C@@H](Cc2c[nH]cn2)C(=O)N[C@H](Cc2ccccc2)C(=O)N[C@@H](CCCN=C(N)N)C(=O)N[C@@H](Cc2c[nH]c3ccccc23)C(=O)N1)C(N)=O`, the IC50 result in assay [3] was “Not Active”.
As for `C[C@@H](O)[C@H](NC(=O)[C@H]1NC(=O)[C@H](Cc2c[nH]c3ccccc23)NC(=O)[C@H](CCCN=C(N)N)NC(=O)[C@@H](Cc2ccccc2)NC(=O)[C@H](Cc2c[nH]cn2)NC(=O)[C@@H](NC(=O)[C@H](N)Cc2ccccc2)CSSC1(C)C)C(N)=O`, the IC50 result in assay [3] is “Not Active”.
As to `C[C@@H](O)[C@H](NC(=O)[C@@H]1NC(=O)[C@@H](Cc2c[nH]c3ccccc23)NC(=O)[C@H](CCCNC(=N)N)NC(=O)[C@@H](Cc2ccccc2)NC(=O)[C@@H](Cc2cnc[nH]2)NC(=O)[C@@H](NC(=O)[C@H](N)Cc2ccccc2)CSSC1(C)C)C(N)=O`, the EC50 on Melanocortin receptor 3 was found to be 64 nM.
As to `C[C@@H](O)[C@H](NC(=O)[C@H]1CSSC(C)(C)[C@H](NC(=O)[C@H](N)Cc2ccccc2)C(=O)N[C@@H](Cc2c[nH]cn2)C(=O)N[C@@H](Cc2ccccc2)C(=O)N[C@@H](CCCN)C(=O)N[C@H](Cc2c[nH]c3ccccc23)C(=O)N1)C(N)=O`, the EC50 entry at Melanocortin receptor 4 [5] is “Not Active”; at Melanocortin receptor 5 it was 46 nM; in assay [2], 490 nM; at Melanocortin receptor 3, 59 nM; in assay [4] it was “Not Active”. Further, the IC50 entry in assay [6] is “Antagonist”.
Consider `C[C@@H](O)[C@H](NC(=O)[C@@H]1CSSC[C@@H](NC(=O)[C@H](N)Cc2ccccc2)C(=O)N[C@@H](Cc2c[nH]cn2)C(=O)N[C@@H](Cc2ccc3ccccc3c2)C(=O)N[C@@H](CCCN=C(N)N)C(=O)N[C@H](Cc2c[nH]c3ccccc23)C(=O)N1)C(N)=O`, for which the EC50 entry in assay [4] was “Not Active”. For the same molecule, in assay [3], the IC50 result is listed as “Not Active”.
With `C[C@@H](O)[C@H](NC(=O)[C@H]1CSSC[C@H](NC(=O)[C@H](N)Cc2ccccc2)C(=O)N[C@@H](Cc2c[nH]cn2)C(=O)N[C@@H](Cc2ccccc2)C(=O)N[C@@H](CCCN=C(N)N)C(=O)N[C@H](Cc2c[nH]c3ccccc23)C(=O)N1)C(N)=O`, the EC50 at Melanocortin receptor 4 [1] came out at 1.4 nM; on Melanocortin receptor 5 it was 0.12 nM; in assay [2], 1.5 nM; on Melanocortin receptor 3, 3 nM. Moreover, the IC50 entry in assay [3] is “Not Active”.
As to `C[C@@H](O)[C@H](NC(=O)[C@@H]1CSSC[C@H](NC(=O)[C@H](N)Cc2ccccc2)C(=O)N[C@@H](Cc2c[nH]cn2)C(=O)N[C@@H](Cc2ccc(I)cc2)C(=O)N[C@@H](CCCN=C(N)N)C(=O)N[C@H](Cc2c[nH]c3ccccc23)C(=O)N1)C(N)=O`, the EC50 result in assay [4] is reported as “Not Active”. The IC50 entry in assay [3] was “Not Active”.
Turning to `C[C@@H](O)[C@H](NC(=O)[C@H]1CSSC[C@H](NC(=O)[C@@H](N)Cc2ccccc2)C(=O)N[C@@H](Cc2c[nH]cn2)C(=O)N[C@H](Cc2ccccc2)C(=O)N[C@@H](CCCN=C(N)N)C(=O)N[C@H](Cc2c[nH]c3ccccc23)C(=O)N1)C(N)=O`, the IC50 result in assay [3] was “Not Active”.
